Series [1] can be described thus: Half life in overnight-fasted Wistar rat at 0.5 mg/kg, po measured upto 7 hrs by quadrupole mass spectrometry coupled UFLC analysis. The format is ADME, organism-based. Particulars: in vivo. The method, boiled down:
(§1)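 Conscious, freely moving male Wistar rats received compound in saline at 4 mL/kg, either i.v. via jugular vein at 0.1 mg/kg or by oral gavage at 0.5 mg/kg. Cannula blood was sampled up to 7 h and plasma measured by LC-MS/MS. Analysis was noncompartmental (trapezoidal AUC); Cmax and tmax were taken as observed, and t1/2 from log-linear terminal regression over at least 3 points. Mean ± SD, n = 5.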

Series [2] in a line: Total clearance in overnight-fasted Wistar rat at 0.1 mg/kg, iv measured upto 7 hrs by quadrupole mass spectrometry coupled UFLC analysis. The format is ADME, organism-based. Particulars: in vivo. The method, boiled down: as §1
Another series has as its target T1, Cytochrome P450 2C8 (Homo sapiens, UniProt P10632).
T1 sequence (P10632 whole entry): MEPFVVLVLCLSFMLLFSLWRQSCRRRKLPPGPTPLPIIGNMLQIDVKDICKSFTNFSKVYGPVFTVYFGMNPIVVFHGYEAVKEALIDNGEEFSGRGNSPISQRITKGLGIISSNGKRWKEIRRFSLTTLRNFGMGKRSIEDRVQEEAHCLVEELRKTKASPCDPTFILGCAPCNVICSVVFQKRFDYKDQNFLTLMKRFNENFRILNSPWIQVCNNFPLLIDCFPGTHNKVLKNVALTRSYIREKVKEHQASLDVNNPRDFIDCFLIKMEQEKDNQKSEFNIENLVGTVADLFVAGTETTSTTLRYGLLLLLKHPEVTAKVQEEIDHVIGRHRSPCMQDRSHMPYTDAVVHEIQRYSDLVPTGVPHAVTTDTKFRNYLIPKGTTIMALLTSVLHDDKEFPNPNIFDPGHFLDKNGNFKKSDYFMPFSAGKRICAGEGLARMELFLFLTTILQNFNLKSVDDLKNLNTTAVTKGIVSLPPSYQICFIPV
In words: Inhibition of CYP2C8 in human liver microsome at 10 uM. The format is toxicity. Particulars: microsomes. In short, it runs like this: (§2)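 Human liver microsomes (0.1 mg protein/mL) were mixed with compound at 10 μM and probe substrates in phosphate buffer pH 7.4: tacrine (CYP1A2), paclitaxel (2C8), tolbutamide (2C9), dextromethorphan (2D6) and midazolam (3A4). Reactions were started with an NADPH-generating system, run 10 min at 37 °C and stopped with acetonitrile. Metabolites were measured by LC/MS/MS and activity expressed as % remaining versus the no-inhibitor control.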

Series [3] in a line: Drug metabolism in human hepatocytes assessed as amide hydrolysis mediated HC-6 metabolite formation at 10 uM incubated upto 2 hrs by LC/UV/MS analysis. Type of series: ADME, cell-based, Hepatocyte. In short, it runs like this: (§3)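 Hepatocytes were suspended at 6 × 10^5 viable cells/mL in KHB buffer and given compound at 10 μM. Incubation was 0 and 2 h at 37 °C under 5% CO2, stopped with acetonitrile. After centrifugation, supernatant metabolites were analysed by LC/UV/MS.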

Series [4] concerns SARS-CoV-2. Kind of series: Antiviral activity against SARS coronavirus 2 infected in African green monkey Vero cells assessed as reduction in total viral RNA upto 25 uM measured after 24 hrs post-infection by qRT-PCR analysis. The format is functional, organism-based. Particulars: Severe acute respiratory syndrome coronavirus 2, dose microM <=25, time 24.0 hrs. The method, boiled down: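 Total viral RNA in treated, SARS-CoV-2-infected Vero cells was quantified by qPCR. Values are mean ± SEM of three independent experiments.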
Background: Real-time PCR tracks product formation cycle by cycle.

Series [5] is described as follows: Protein binding in human plasma incubated for 6 hrs by quadrupole mass spectrometry coupled UFLC analysis. The format is ADME, cell-free. Particulars: read-out: PPB.
A short description of series [6]: Drug metabolism in rat hepatocytes assessed as amide hydrolysis mediated HC-5 metabolite formation at 10 uM incubated upto 2 hrs by LC/UV/MS analysis. Type of series: ADME, cell-based, Hepatocyte. In short, it runs like this:
as §3

Series [7] in a line: Volume of distribution in overnight-fasted Wistar rat at 0.1 mg/kg, iv measured upto 7 hrs by quadrupole mass spectrometry coupled UFLC analysis. The format is ADME, organism-based. Particulars: in vivo. The method, boiled down:
as §1

In the next series the target is T2, Cytochrome P450 1A2 (Homo sapiens, UniProt P05177).
T2 sequence (P05177 whole entry): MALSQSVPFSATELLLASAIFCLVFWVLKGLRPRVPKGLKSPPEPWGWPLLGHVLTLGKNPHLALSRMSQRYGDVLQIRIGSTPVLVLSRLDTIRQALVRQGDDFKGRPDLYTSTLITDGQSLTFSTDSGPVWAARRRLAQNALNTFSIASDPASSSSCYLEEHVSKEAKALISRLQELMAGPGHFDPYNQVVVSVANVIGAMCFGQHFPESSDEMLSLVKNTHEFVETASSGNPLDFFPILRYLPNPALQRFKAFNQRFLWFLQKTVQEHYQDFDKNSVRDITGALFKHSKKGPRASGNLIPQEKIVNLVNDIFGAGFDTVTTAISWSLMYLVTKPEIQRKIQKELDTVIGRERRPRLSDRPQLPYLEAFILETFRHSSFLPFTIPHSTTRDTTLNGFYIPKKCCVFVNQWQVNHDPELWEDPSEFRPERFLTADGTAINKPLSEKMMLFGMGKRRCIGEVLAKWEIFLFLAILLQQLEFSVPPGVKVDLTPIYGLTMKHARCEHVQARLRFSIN
In words: Inhibition of CYP1A2 in human liver microsome at 10 uM. Type of series: toxicity. Particulars: microsomes. In short, it runs like this: as §2
(In general: Liver microsomes are vesicles of endoplasmic reticulum, rich in cytochrome P450 enzymes.)

The subject of series [8] is SARS-CoV-2. Kind of series: Antiviral activity against SARS coronavirus 2 infected in African green monkey Vero cells assessed as blockade of viral proliferation at 25 uM incubated for 48 hrs by cytopathic effect assay. The format is functional, organism-based. Particulars: Severe acute respiratory syndrome coronavirus 2.
Series [9] in a line: Cmax in overnight-fasted Wistar rat at 0.5 mg/kg, po measured upto 7 hrs by quadrupole mass spectrometry coupled UFLC analysis. Further details: route oral, dose 0.5 mg/kg, time <=7. Type of series: ADME, organism-based. Particulars: in vivo. In short, it runs like this:
as §1

A short description of series [10]: Oral bioavailability in overnight-fasted Wistar rat at 0.5 mg/kg and measured upto 7 hrs by quadrupole mass spectrometry coupled UFLC analysis. Type of series: ADME, organism-based. Particulars: in vivo. In short, it runs like this:
as §1

A short description of series [11]: Drug metabolism in human hepatocytes assessed as CYP450-catalysed oxidative pathway mediated metabolite formation at 10 uM incubated upto 2 hrs by LC/UV/MS analysis. Type of series: ADME, cell-based, Hepatocyte. In short, it runs like this:
as §3

Series [12] in a line: Half life in overnight-fasted Wistar rat at 0.1 mg/kg, iv measured upto 7 hrs by quadrupole mass spectrometry coupled UFLC analysis. The format is ADME, organism-based. Particulars: in vivo. In short, it runs like this: as §1
Series [13] can be described thus: Cytotoxicity against African green monkey Vero cells assessed as cell viability incubated for 24 hrs by MTT assay. The format is toxicity, cell-based. Particulars: chlorocebus sabaeus. The method, boiled down:
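Vero cells were seeded at 1.0 × 10^4 cells/well and cultured overnight at 37 °C. Compound was added for 24 h, and viability was measured by MTT assay with absorbance at 570 nm.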
A general note: Tetrazolium dyes change colour on reduction, which living cells bring about.

Series [14] is described as follows: AUC (0 to 7 hrs) in overnight-fasted Wistar rat at 0.5 mg/kg, po measured upto 7 hrs by quadrupole mass spectrometry coupled UFLC analysis. The format is ADME, organism-based. On the set-up: route oral, dose 0.5 mg/kg, time <=7. Particulars: in vivo. The method, boiled down:
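Male Wistar rats, conscious and unrestrained, were given the compound in saline at 4 mL/kg, either as an i.v. bolus via the left jugular vein or by oral gavage. Heparinized blood was drawn from a cannula at set times up to 7 h and the plasma analysed by LC-MS/MS. AUC0–7 and AUC0–∞ came from noncompartmental trapezoidal analysis; mean ± SD, n = 5.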

The nature of series [15]: Tmax in overnight-fasted Wistar rat at 0.5 mg/kg, po measured upto 7 hrs by quadrupole mass spectrometry coupled UFLC analysis. The format is ADME, organism-based. Particulars: in vivo. In short, it runs like this:
as §1

Series [16] relates to SARS-CoV-2. In words: Antiviral activity against SARS coronavirus 2 infected in African green monkey Vero cells assessed as blockade of viral proliferation at 10 uM incubated for 48 hrs by cytopathic effect assay. The format is functional, organism-based. Particulars: Severe acute respiratory syndrome coronavirus 2.

The source made the active and inactive calls. No cut-off for these calls is given here.

The term half-life denotes the time in which the quantity being followed falls by half. One may read the clearance as the volume of plasma or blood freed of the substance per unit of time. Usually Vd stands for the apparent volume that relates the amount in the body to the concentration in plasma or blood. As usually defined, the Cmax is the maximum level reached in the sampled fluid or tissue. The bioavailability is dose-corrected exposure relative to a reference, in per cent. As usually defined, the CC50 is the concentration giving 50% cytotoxicity. One may read the AUC(0-t) as the area under the concentration-time curve up to a stated or last time point. What is called Tmax is the time from dosing to the highest level. As for `COc1cccc2[nH]c(C(=O)N[C@@H](CC(C)C)C(=O)N[C@@H](C[C@@H]3CCNC3=O)C(=O)c3nc4ccccc4s3)cc12`, the half-life was 9.64 h in series [1] and 2.97 h in [12]. Besides, the clearance in series [2] is 6.43 L/h/kg. In addition, the “inhibition (INH)” value against Cytochrome P450 2C8 and on Cytochrome P450 1A2 was “Active” each time. In addition, the Drug metabolism result in [3], in series [6] and in [11] was “Metabolite_Detected” each time. In addition, the outcome in the series on SARS-CoV-2 [4], in the series on SARS-CoV-2 [8] and in the series with SARS-CoV-2 [16] was Active. In addition, the fraction unbound at 6 h in [5] came to 0.01. In series [7], this molecule had a Vd of 3.51 L/kg. Further, the Cmax in [9] was determined as 1.08 ng/mL. This molecule came in with a bioavailability in series [10] of 3.55%. Also, in series [13], the CC50 at 24 h is > 100 µM. Further, the AUC(0-t) in series [14] was 1.59 ng·h/mL. Also, in series [15], the Tmax was determined as 0.35 h.

The record behind these values is ChEMBL document CHEMBL5042480, “3CL Protease Inhibitors with an Electrophilic Arylketone Moiety as Anti-SARS-CoV-2 Agents” (J Med Chem, 2022).
